The values that follow come from ChEMBL document CHEMBL1133584, “Potent and selective non-peptidic inhibitors of endothelin-converting enzyme-1 with sustained duration of action” (J Med Chem, 2000).

In one assay the target is T1, Neprilysin (Rattus norvegicus, UniProt P07861).
T1 sequence (P07861 whole entry): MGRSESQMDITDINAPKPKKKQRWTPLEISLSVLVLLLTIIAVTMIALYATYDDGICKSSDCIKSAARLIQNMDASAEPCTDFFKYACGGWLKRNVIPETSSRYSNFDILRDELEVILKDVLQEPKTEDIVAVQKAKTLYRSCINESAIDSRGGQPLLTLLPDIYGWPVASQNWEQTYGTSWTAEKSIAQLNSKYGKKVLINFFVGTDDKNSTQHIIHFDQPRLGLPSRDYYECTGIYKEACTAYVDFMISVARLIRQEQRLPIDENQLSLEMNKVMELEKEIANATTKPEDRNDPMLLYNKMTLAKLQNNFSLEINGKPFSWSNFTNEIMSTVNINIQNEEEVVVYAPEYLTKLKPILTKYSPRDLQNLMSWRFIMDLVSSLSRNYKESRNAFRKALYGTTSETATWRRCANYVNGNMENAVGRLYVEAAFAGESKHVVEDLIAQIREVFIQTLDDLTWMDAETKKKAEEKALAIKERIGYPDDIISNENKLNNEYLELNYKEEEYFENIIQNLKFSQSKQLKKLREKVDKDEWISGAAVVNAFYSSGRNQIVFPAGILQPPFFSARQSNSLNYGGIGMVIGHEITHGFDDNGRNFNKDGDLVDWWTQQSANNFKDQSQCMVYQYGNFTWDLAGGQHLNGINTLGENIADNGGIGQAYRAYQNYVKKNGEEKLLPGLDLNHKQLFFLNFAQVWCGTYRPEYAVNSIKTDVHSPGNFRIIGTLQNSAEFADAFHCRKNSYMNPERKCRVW
Put plainly: In vitro inhibition of rat neutral endopeptidase.

Assay [1] addresses T2, Endothelin-converting enzyme 1 (Homo sapiens) (UniProt P42892).
T2 sequence (whole entry): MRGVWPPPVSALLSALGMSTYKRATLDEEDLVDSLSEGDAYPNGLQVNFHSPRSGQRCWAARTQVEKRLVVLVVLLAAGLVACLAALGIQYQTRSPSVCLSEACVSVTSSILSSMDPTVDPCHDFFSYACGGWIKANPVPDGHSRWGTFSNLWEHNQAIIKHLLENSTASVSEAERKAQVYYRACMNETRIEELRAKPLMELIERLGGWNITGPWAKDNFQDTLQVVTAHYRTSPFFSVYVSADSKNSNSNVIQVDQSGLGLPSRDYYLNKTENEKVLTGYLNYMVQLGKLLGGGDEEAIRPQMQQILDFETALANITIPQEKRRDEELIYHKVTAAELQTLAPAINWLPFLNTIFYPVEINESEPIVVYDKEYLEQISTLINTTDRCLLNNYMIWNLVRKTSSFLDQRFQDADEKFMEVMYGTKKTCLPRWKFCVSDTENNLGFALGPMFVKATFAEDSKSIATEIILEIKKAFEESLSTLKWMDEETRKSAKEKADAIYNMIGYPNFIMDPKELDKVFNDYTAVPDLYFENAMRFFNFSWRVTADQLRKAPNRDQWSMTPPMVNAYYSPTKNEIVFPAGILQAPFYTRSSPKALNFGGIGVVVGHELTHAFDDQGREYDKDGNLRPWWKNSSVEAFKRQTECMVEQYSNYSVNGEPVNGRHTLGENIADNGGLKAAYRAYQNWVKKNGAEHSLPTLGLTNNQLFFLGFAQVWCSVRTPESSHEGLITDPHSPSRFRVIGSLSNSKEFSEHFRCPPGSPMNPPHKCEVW
Put plainly: Inhibition of Endothelin-converting enzyme 1 activity at a concentration of 1 uM. Put shortly:
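Human recombinant ECE-1a came from CHO cell membranes. Activity was measured with test compound at 1 µM and expressed as percent inhibition.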

Assay [2] in a line: Selectivity ratio of IC50 NEP/IC50 ECE. The method, boiled down: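 ECE selectivity was the ratio of IC50 against rat kidney cortex NEP 24.11 to IC50 against CHO-membrane human recombinant ECE-1a.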
The target of assay [3] is T3, Endothelin-converting enzyme 1 (Homo sapiens, UniProt P42892).
T3 sequence (P42892 whole entry): T2 sequence (whole entry)
Put plainly: In Vitro inhibition of recombinant human endothelin converting enzyme-1. Put shortly:
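Enzyme was human recombinant ECE-1a from membranes of CHO cells expressing it. The IC50 was determined by the assay method of earlier work.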

As to `O=C(O)CNC(=O)[C@H](Cc1ccc2c(c1)oc1ccccc12)NCP(=O)(O)O`, the IC50 at Neprilysin is > 10000 nM. This molecule gave an inhibition in assay [1] of 43%.
Regarding `CC(C)C[C@H](NC(=O)[C@H](CC#Cc1ccc(F)cc1F)NCP(=O)(O)O)C(=O)N[C@@H](C)C(=O)O`, the IC50 against Neprilysin was 5800 nM. The Selectivity in assay [2] turned out to be 725.
In the case of `O=P(O)(O)C(CCc1cccc2ccccc12)N[C@@H](Cc1ccc(-c2ccccc2)cc1)c1nnn[nH]1` (stereo partly specified), the IC50 at Neprilysin amounted to 5 nM. Further, the Selectivity in assay [2] stood at 0.29.
For the molecule `CC(C)C[C@H](NC(=O)[C@H](CC#Cc1ccc(F)cc1F)NCP(=O)(O)O)C(=O)O`, at Neprilysin, half-maximal inhibition (IC50) was put at 6700 nM. Also, the Selectivity in assay [2] came out at 131.
In turn, `CC(NC(=O)[C@H](Cc1ccc2c(c1)oc1ccccc12)NCP(=O)(O)O)C(=O)O` (stereo partly specified) showed an IC50 at Neprilysin of 1640 nM. This molecule had an inhibition in assay [1] of 35%.
For `O=P(O)(O)CN[C@@H](CC#Cc1ccccc1F)c1nnn[nH]1`, the IC50 against Neprilysin was determined as 14 nM. The Selectivity in assay [2] was 0.1.
For the molecule `O=C(NCCc1ccc(-c2ccccc2)cc1)[C@H](Cc1ccc2c(c1)oc1ccccc12)NCP(=O)(O)O`, the inhibition in assay [1] came out at 5%.
For the molecule `O=C(NCCc1ccccc1)[C@H](Cc1ccc2c(c1)oc1ccccc12)NCP(=O)(O)O`, in assay [1], the inhibition was 29%.
With `O=C(O)[C@H](Cc1ccc2c(c1)oc1ccccc12)NC(CCc1cccc2ccccc12)P(=O)(O)O` (stereo in doubt; 40a') [listing 1 of 2 here], the IC50 against Neprilysin was found to be 13800 nM; in assay [3] it was 24 nM.
For the molecule `O=C(O)[C@H](Cc1ccc2c(c1)oc1ccccc12)NC(CCc1cccc2ccccc12)P(=O)(O)O` (stereo in doubt; 40a') [listing 2 of 2 here], the Selectivity in assay [2] came out at 574. In assay [1], this molecule registered an inhibition of 95%.
For the molecule `O=C(O)[C@H](Cc1ccc2c(c1)oc1ccccc12)NC(CCc1cccc2ccccc12)P(=O)(O)O` (stereo in doubt; 40b') [listing 1 of 2 here], the half-inhibitory concentration (IC50) in assay [3] came to 1800 nM.
In assay [1], `O=C(O)[C@H](Cc1ccc2c(c1)oc1ccccc12)NC(CCc1cccc2ccccc12)P(=O)(O)O` (stereo in doubt; 40b') [listing 2 of 2 here] came in with an inhibition of 34%.
In the case of `COc1cccc(CCC(N[C@@H](Cc2ccc3c(c2)oc2ccccc23)C(=O)O)P(=O)(O)O)c1OC` (stereo in doubt; 40c) [listing 1 of 2 here], the IC50 against Neprilysin worked out at 24000 nM; in assay [3] it was 19 nM.
Consider `COc1cccc(CCC(N[C@@H](Cc2ccc3c(c2)oc2ccccc23)C(=O)O)P(=O)(O)O)c1OC` (stereo in doubt; 40c) [listing 2 of 2 here], for which the Selectivity in assay [2] was 1260. For the same molecule, the inhibition in assay [1] was 95%.
In the case of `COc1cccc(CCC(N[C@@H](Cc2ccc3c(c2)oc2ccccc23)C(=O)O)P(=O)(O)O)c1OC` (stereo in doubt; 40d') [listing 1 of 2 here], the IC50 against Neprilysin turned out to be 6400 nM; in assay [3], 110 nM.
`COc1cccc(CCC(N[C@@H](Cc2ccc3c(c2)oc2ccccc23)C(=O)O)P(=O)(O)O)c1OC` (stereo in doubt; 40d') [listing 2 of 2 here]: the Selectivity in assay [2] worked out at 58. This molecule also gave an inhibition in assay [1] of 85%.
On to `COc1ccc(CCC(N[C@@H](Cc2ccc3c(c2)oc2ccccc23)C(=O)O)P(=O)(O)O)cc1OC` (stereo in doubt; 40e') [listing 1 of 2 here], for which the IC50 on Neprilysin is > 10000 nM; in assay [3] it was 29 nM.
Turning to `COc1ccc(CCC(N[C@@H](Cc2ccc3c(c2)oc2ccccc23)C(=O)O)P(=O)(O)O)cc1OC` (stereo in doubt; 40e') [listing 2 of 2 here], the Selectivity in assay [2] is > 345. Besides, the inhibition in assay [1] is 93%.
On to `COc1ccc(CCC(N[C@@H](Cc2ccc3c(c2)oc2ccccc23)C(=O)O)P(=O)(O)O)cc1OC` (stereo in doubt; 40f ') [listing 1 of 2 here], for which the IC50 in assay [3] turned out to be 890 nM.
`COc1ccc(CCC(N[C@@H](Cc2ccc3c(c2)oc2ccccc23)C(=O)O)P(=O)(O)O)cc1OC` (stereo in doubt; 40f ') [listing 2 of 2 here] showed an inhibition in assay [1] of 58%.
For `COc1cc(OC)c(OC)cc1CCC(N[C@@H](Cc1ccc2c(c1)oc1ccccc12)C(=O)O)P(=O)(O)O` (stereo in doubt; 40i') [listing 1 of 2 here], the figures for the IC50 (at Neprilysin; in assay [3]) were > 10000 nM and 40 nM, respectively.
Regarding `COc1cc(OC)c(OC)cc1CCC(N[C@@H](Cc1ccc2c(c1)oc1ccccc12)C(=O)O)P(=O)(O)O` (stereo in doubt; 40i') [listing 2 of 2 here], the Selectivity in assay [2] is > 250. This molecule showed an inhibition in assay [1] of 91%.
In assay [1], `COc1cc(OC)c(OC)cc1CCC(N[C@@H](Cc1ccc2c(c1)oc1ccccc12)C(=O)O)P(=O)(O)O` (stereo in doubt; 40j') gave an inhibition of 38%.
Take `COc1ccc(CCC(N[C@@H](Cc2ccc3c(c2)oc2ccccc23)C(=O)O)P(=O)(O)O)c(OC)c1OC` (stereo in doubt; 40k') [listing 1 of 2 here]: the results for the IC50 (against Neprilysin; in assay [3]) were 15000 nM and 35 nM, respectively.
As to `COc1ccc(CCC(N[C@@H](Cc2ccc3c(c2)oc2ccccc23)C(=O)O)P(=O)(O)O)c(OC)c1OC` (stereo in doubt; 40k') [listing 2 of 2 here], the Selectivity in assay [2] came out at 428. This molecule registered an inhibition in assay [1] of 91%.
For the molecule `COc1ccc(CCC(N[C@@H](Cc2ccc3c(c2)oc2ccccc23)C(=O)O)P(=O)(O)O)c(OC)c1OC` (stereo in doubt; 40l') [listing 1 of 2 here], the IC50 in assay [3] stood at 520 nM.
Take `COc1ccc(CCC(N[C@@H](Cc2ccc3c(c2)oc2ccccc23)C(=O)O)P(=O)(O)O)c(OC)c1OC` (stereo in doubt; 40l') [listing 2 of 2 here]: the inhibition in assay [1] is 64%.
On to `O=C(O)[C@H](Cc1ccc2c(c1)oc1ccccc12)NC(CCc1cccc2cccnc12)P(=O)(O)O` (stereo in doubt; 40m') [listing 1 of 2 here], for which the results for the IC50 (against Neprilysin; in assay [3]) were 59000 nM and 14 nM, respectively.
On to `O=C(O)[C@H](Cc1ccc2c(c1)oc1ccccc12)NC(CCc1cccc2cccnc12)P(=O)(O)O` (stereo in doubt; 40m') [listing 2 of 2 here], for which the Selectivity in assay [2] was found to be 4210. For the same molecule, the inhibition in assay [1] came out at 94%.
In the same order, the values of `O=C(O)[C@H](Cc1ccc2c(c1)oc1ccccc12)NC(CCc1cccc2cccnc12)P(=O)(O)O` (stereo in doubt; 40n') are 240 and 78%.
With `NCCCCC(N[C@@H](Cc1ccc2c(c1)oc1ccccc12)C(=O)O)P(=O)(O)O` (stereo in doubt; 40o'), in assay [2], the Selectivity was > 1030. The molecule also registered an inhibition in assay [1] of 84%.
For `NCCCCC(N[C@@H](Cc1ccc2c(c1)oc1ccccc12)C(=O)O)P(=O)(O)O` (stereo in doubt; 40p'), the inhibition in assay [1] was 19%.
Still for that read-out and setting: the value for `NCCCC(N[C@@H](Cc1ccc2c(c1)oc1ccccc12)C(=O)O)P(=O)(O)O` (stereo in doubt; 40q') was 73%.
As for `NCCCC(N[C@@H](Cc1ccc2c(c1)oc1ccccc12)C(=O)O)P(=O)(O)O` (stereo in doubt; 40r'), the inhibition in assay [1] came out at 29%.
For the molecule `CC(N[C@@H](Cc1ccc2c(c1)oc1ccccc12)C(=O)O)P(=O)(O)O` (stereo in doubt; 40u), the Selectivity in assay [2] amounted to 292. In assay [1], this molecule came in with an inhibition of 88%.
In the same order, the values of `CC(N[C@@H](Cc1ccc2c(c1)oc1ccccc12)C(=O)O)P(=O)(O)O` (stereo in doubt; 40v) are 261 and 81%.
For `O=P(O)(O)C(CCc1cccc2ccccc12)N[C@@H](Cc1ccc2c(c1)oc1ccccc12)c1nnn[nH]1` (stereo in doubt; 43a'), the Selectivity in assay [2] was determined as 81. The inhibition in assay [1] came out at 98%.
Regarding `O=P(O)(O)C(CCc1cccc2ccccc12)N[C@@H](Cc1ccc2c(c1)oc1ccccc12)c1nnn[nH]1` (stereo in doubt; 43b'), the Selectivity in assay [2] is 29. The molecule further had an inhibition in assay [1] of 73%.
Turning to `CC(C)C[C@H](NP(=O)(O)O[C@@H]1O[C@@H](C)[C@H](O)[C@@H](O)[C@H]1O)C(=O)N[C@@H](Cc1c[nH]c2ccccc12)C(=O)O` [PHOSPHORAMIDON], the IC50 against Neprilysin was 30 nM.
Take `O=C(O)CNC(=O)C(CS)Cc1ccccc1` (stereo unspecified) [THIORPHAN]: in assay [3], the IC50 was > 100000 nM.
